# Experiments:
# Trypanosoma brucei = assay: Antitrypanosomal activity against Trypanosoma brucei; type: functional, organism-based
# How it was run: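 Culture-adapted bloodstream T. brucei grown in HMI-9 with pen/strep, 10% heat-inactivated FBS and 10% Serum Plus at 37 °C, 5% CO2, diluted to 1 × 10^4 cells/mL. Inhibitor added from DMSO, 48 h at 37 °C, then 1 h room-temperature equilibration. Cell Titer Glo luminescence read after 8 min. Quadruplicate. IC50 by curve fitting. Values shift up to 10-fold with FBS lot.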
# Cathepsin B = Cathepsin B (Homo sapiens, UniProt P07858); assay: Inhibition of human liver cathepsin B
# How it was run: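 Human liver enzyme at 0.56 ng/mL final in sodium acetate pH 5.5 buffer with 4 mM DTT, 0.01% Triton X-100, 0.5 mM EDTA. 20 min room-temperature preincubation with inhibitor, then Z-Arg-Arg-AMC (10 µM final). Quadruplicate. Sigmoidal IC50 fit.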
# [1] = target: T1, Cathepsin B-like cysteine protease (Trypanosoma brucei, UniProt Q6R7Z5); assay: Inhibition of Trypanosoma brucei cathepsin B-like cysteine protease
# T1 sequence (Q6R7Z5 whole entry): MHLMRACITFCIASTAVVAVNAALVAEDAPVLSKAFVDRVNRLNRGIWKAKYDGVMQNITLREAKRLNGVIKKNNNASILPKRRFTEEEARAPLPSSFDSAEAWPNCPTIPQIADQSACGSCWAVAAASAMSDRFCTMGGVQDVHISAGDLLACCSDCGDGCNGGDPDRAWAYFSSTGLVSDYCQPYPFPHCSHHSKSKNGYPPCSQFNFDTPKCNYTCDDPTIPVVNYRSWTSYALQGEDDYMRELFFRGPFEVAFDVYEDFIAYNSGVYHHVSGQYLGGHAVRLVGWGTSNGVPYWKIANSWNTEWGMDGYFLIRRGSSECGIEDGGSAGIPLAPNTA
# How it was run: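 Recombinant TbcatB zymogen expressed in Pichia pastoris, purified by HIC and anion exchange, titrated with CA074; 35 nM final. Inhibitor preincubated 20 min at room temperature, then Z-Phe-Arg-AMC (10 µM final). Initial rate from fluorescence (ex 350/em 460 nm) over 10 min. Triplicate. Sigmoidal IC50 fit.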
# Procathepsin L = Procathepsin L (Homo sapiens, UniProt P07711); assay: Inhibition of human liver cathepsin L
# How it was run: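 Inhibitor preincubated 20 min at room temperature before Z-Phe-Arg-AMC (10 µM final). Initial rate from fluorescence (ex 350/em 460 nm) over 10 min. Quadruplicate. Sigmoidal IC50 fit.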
# Chain of Procathepsin L (P07711 whole entry): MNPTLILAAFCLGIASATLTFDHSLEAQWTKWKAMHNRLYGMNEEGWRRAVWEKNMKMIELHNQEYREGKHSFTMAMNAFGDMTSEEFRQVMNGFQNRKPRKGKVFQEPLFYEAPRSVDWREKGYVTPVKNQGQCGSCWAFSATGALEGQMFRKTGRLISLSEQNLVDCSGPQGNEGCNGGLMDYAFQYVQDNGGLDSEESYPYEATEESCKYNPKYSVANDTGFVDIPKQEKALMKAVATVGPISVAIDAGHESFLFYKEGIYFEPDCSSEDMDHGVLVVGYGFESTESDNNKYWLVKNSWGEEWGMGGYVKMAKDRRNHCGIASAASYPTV
IC50 (Trypanosoma brucei) [µM],IC50 (Cathepsin B) [µM],IC50 [1] [µM],IC50 (Procathepsin L) [µM],Compound
3.4,> 30,5,5.83,CCC(C)CNc1nc(C#N)nc2c1ncn2Cc1ccccc1 (stereo not drawn)
12,19,8.3,2.53,CCCn1cnc2c(NC3CCCCC3)nc(C#N)nc21
